Source: ChEMBL document CHEMBL1140809, “Design, synthesis, and biological evaluation of human sialidase inhibitors. Part 1: selective inhibitors of lysosomal sialidase (NEU1)” (Bioorg Med Chem Lett, 2008)

Key:
Type in all cases: cell-based
Sialidase-1 = Sialidase-1 (Homo sapiens, UniProt Q99519); test: Inhibition of human NEU1 expressed in HEK293 cells
Method in brief: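 Homogenates of HEK-293 cells transiently co-transfected with full-length human NEU1 cDNA plus protective protein cDNA. Substrate: 4MU-NeuAc. One unit (nmol/h) of enzyme incubated 30–60 min. Each compound tested at four concentrations (0.05, 0.1, 0.5, 1). IC50 derived by non-linear regression of concentration–inhibition curves.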

Sialidase-3 = target: T1, Sialidase-3 (Homo sapiens, UniProt Q9UQ49); test: Inhibition of human NEU3 expressed in HEK293 cells
T1 sequence (Q9UQ49 whole entry): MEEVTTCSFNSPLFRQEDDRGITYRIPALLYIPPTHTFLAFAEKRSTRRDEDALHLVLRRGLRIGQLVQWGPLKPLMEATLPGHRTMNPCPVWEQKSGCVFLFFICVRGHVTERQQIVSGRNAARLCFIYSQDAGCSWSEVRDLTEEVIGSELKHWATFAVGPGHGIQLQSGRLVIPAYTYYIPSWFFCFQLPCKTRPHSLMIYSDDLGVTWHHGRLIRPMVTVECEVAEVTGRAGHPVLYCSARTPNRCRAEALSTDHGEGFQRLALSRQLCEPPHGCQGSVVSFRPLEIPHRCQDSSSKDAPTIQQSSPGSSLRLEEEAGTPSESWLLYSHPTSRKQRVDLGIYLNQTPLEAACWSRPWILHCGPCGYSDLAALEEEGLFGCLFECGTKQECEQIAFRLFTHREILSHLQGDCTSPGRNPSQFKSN
Method in brief: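 Enzyme source: homogenates of HEK-293 cells transiently transfected with full-length human NEU3 cDNA. Substrate: mixed gangliosides. One unit (nmol/h) of enzyme incubated 30–60 min. Four test concentrations (0.05, 0.1, 0.5, 1). IC50 derived by non-linear regression of concentration–inhibition curves.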

Sialidase-4 = target: T2, Sialidase-4 (Homo sapiens, UniProt Q8WWR8); test: Inhibition of human NEU4 expressed in HEK293 cells
T2 sequence (Q8WWR8 whole entry): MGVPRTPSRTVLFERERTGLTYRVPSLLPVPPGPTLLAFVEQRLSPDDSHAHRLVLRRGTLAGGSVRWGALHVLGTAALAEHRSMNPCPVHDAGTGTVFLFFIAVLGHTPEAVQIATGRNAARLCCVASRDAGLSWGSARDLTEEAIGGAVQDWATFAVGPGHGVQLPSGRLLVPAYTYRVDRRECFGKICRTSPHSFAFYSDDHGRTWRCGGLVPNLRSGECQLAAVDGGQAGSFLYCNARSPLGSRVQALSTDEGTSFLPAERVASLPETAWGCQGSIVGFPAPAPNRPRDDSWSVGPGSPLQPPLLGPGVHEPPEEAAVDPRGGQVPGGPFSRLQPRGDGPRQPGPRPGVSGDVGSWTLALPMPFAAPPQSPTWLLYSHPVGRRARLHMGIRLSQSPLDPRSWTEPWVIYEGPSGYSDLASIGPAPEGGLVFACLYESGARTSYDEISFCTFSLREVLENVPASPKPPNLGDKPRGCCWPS
Method in brief: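 Human NEU4 (full-length cDNA) transiently expressed in HEK-293 cells, with cell homogenates as the enzyme source. Substrate: 4MU-NeuAc. One unit (nmol/h) of enzyme incubated 30–60 min. Four concentrations tested (0.05, 0.1, 0.5, 1). IC50 derived by non-linear regression of concentration–inhibition curves.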

Structure (SMILES)	IC50 (Sialidase-1) [µM]	IC50 (Sialidase-3) [µM]	IC50 (Sialidase-4) [µM]
CCC(C)CC(=O)NC[C@H](O)[C@H](O)[C@@H]1OC(C(=O)O)=C[C@H](O)[C@H]1NC(C)=O (stereo partly specified)	> 1000	> 1000	> 1000
CCCC(=O)NC[C@H](O)[C@H](O)[C@@H]1OC(C(=O)O)=C[C@H](O)[C@H]1NC(C)=O	32	> 1000	–
CC(=O)N[C@H]1[C@H]([C@@H](O)[C@@H](O)CNC(=O)CC(C)C)OC(C(=O)O)=C[C@@H]1O	565	> 1000	> 1000
CCCCC(=O)NC[C@H](O)[C@H](O)[C@@H]1OC(C(=O)O)=C[C@H](O)[C@H]1NC(C)=O	–	–	> 1000
CC(=O)N[C@H]1[C@H]([C@@H](O)[C@@H](O)CNC(=O)C(C)C)OC(C(=O)O)=C[C@@H]1O	–	> 1000	> 1000

Other lines, results leading:

IC50 (Sialidase-1) [µM]	IC50 (Sialidase-3) [µM]	IC50 (Sialidase-4) [µM]	Structure (SMILES)
135	> 1000	> 1000	CC(=O)N[C@H]1[C@H]([C@@H](O)[C@@H](O)CNC(=O)C2CCCC2)OC(C(=O)O)=C[C@@H]1O
680	> 1000	825	CC(=O)N[C@H]1[C@H]([C@@H](O)[C@@H](O)CNC(=O)C2CC2)OC(C(=O)O)=C[C@@H]1O
> 1000	> 1000	> 1000	CC(=O)N[C@H]1[C@H]([C@@H](O)[C@@H](O)CNC(=O)C(C)(C)C)OC(C(=O)O)=C[C@@H]1O
58	> 1000	580	CC(=O)NC[C@H](O)[C@H](O)[C@@H]1OC(C(=O)O)=C[C@H](O)[C@H]1NC(C)=O
13	320	810	CC(=O)N[C@H]1[C@H]([C@@H](O)[C@@H](O)CNC(=O)c2ccccc2)OC(C(=O)O)=C[C@@H]1O
